Measurements: ChEMBL document CHEMBL1123351, “Synthesis and pharmacological evaluation of some 6-substituted 7-methyl-1,4-dioxa-7-azaspiro[4.5]decanes as potential dopamine agonists” (1986)

Tests used:
Assay type in all cases: functional
Rattus norvegicus [1] = test: Compound was tested in vivo for dopamine agonist activity in the rat rotation assay after intravenous administration at dose 3.5 (umol/kg)
Felis catus = test: Compound was tested in vivo for dopamine agonist activity in the cat cardioaccelerator nerve assay; conditions: read-out: ID50 (the source's name)
Outline: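 Cats anesthetized with pentobarbital sodium 30 mg/kg injected into the thoracic cavity. Compounds given intravenously at doses spaced 0.33 log intervals apart, with N = 3 per dose. Inhibition of cardioaccelerator nerve response measured.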

Rattus norvegicus [2] = test: Compound was tested in vivo for dopamine agonist activity in the rat rotation assay after intravenous administration at the 4.60 (umol/kg) dose
Rattus norvegicus [3] = test: Compound was tested in vivo for dopamine agonist activity in the rat rotation assay after intravenous administration at dose 0.46 (umol/kg)
Rattus norvegicus [4] = test: Compound was tested in vivo for dopamine agonist activity in the rat rotation assay after intravenous administration at the dose 1.38 (umol/kg)

| Structure (SMILES) | Inhibition (Rattus norvegicus [1]) | ED50 (Felis catus) | Inhibition (Rattus norvegicus [2]) | Inhibition (Rattus norvegicus [3]) | Inhibition (Rattus norvegicus [4]) |
| --- | --- | --- | --- | --- | --- |
| CN1CCCC2(OCCO2)C1Cc1c[nH]c2ccccc12 (stereo not drawn) | 32% | > 4 µmol/kg | – | – | – |
| CN1CCCC2(OCCO2)C1Cc1cccc2[nH]ccc12 (stereo not drawn) | – | 0.095 µmol/kg | – | – | – |
| CN1CCc2cccc3c2[C@H]1Cc1ccc(O)c(O)c1-3 [APOMORPHINE] | – | 0.0348 µmol/kg | – | – | – |
| CN1CCCC2(OCCO2)C1Cc1ccccc1 (stereo not drawn) | – | > 4 µmol/kg | 36% | 22% | 18% |
